Measurements of several laboratories.
Lines come from different studies, so protocols differ.
CTSL: Procathepsin L (CTSL, Homo sapiens, UniProt P07711)

`C=CC(=O)N1CCC(COCC(=O)N2CCN(c3nc(-c4cnc(N)nc4C(F)F)nc(N4CCOC[C@@H]4C)n3)CC2)CC1` gave a remaining binding of 100% (Ephrin type-B receptor 1 (EPHB1, Homo sapiens, UniProt P54762); binding, competition with immobilised ligand; 1 µM).
`Oc1ncnc2[nH]ncc12` gave an inhibition of 100% (Xanthine dehydrogenase/oxidase (XDH, Bos taurus, UniProt P80457); enzyme activity, inhibitor, absorbance; 53 µg/mL).
For `O=C1/C(=C/c2ccc(O)c(O)c2)COc2cc(O)ccc21`, the remaining activity was 26.7% (CTSL; enzyme activity, inhibitor; 100 µM).
`Cc1cc([C@@H](C)Nc2ccccc2C(=O)O)c2nc(N3CCC(F)(F)CC3)c(C#N)c(=O)n2c1` gave a remaining binding of 92% (Serine/threonine-protein kinase STK11 (STK11, Homo sapiens, UniProt Q15831); binding, competition with immobilised ligand; 1 µM).
`N=c1c[n+](N2CCOCC2)[n-]o1` gave a KI (inactivation) of 27 µM (NAD-dependent protein deacetylase sirtuin-1 (SIRT1, Homo sapiens, UniProt Q96EB6); enzyme activity, inhibitor).
The remaining activity of `O=Cc1nccc2c1[nH]c1ccccc12` is reported as 150% (CTSL; enzyme activity, inhibitor; 100 µM).
`COc1cc(-c2cncc3c2CN(C)Cc2cc(N4CCNCC4)ccc2-3)cc(OC)c1OC` gave a remaining activity of 104% (Tau-tubulin kinase 2 (TTBK2, Homo sapiens, UniProt Q6IQ55); enzyme activity, inhibitor; 1 µM).
`CC(C)=CCC(O)C1=CC(=O)c2c(O)ccc(O)c2C1=O` (stereo not shown) has a remaining activity of 113% (CTSL; enzyme activity, inhibitor; 100 µM).
`Nc1ncnc2c1ncn2[C@@H]1O[C@H](COP(=O)(O)OP(=O)(O)OP(=O)(O)OP(=O)(O)OP(=O)(O)OC[C@H]2O[C@@H](n3cnc4c(N)ncnc43)[C@H](O)[C@@H]2O)[C@@H](O)[C@H]1O` gave a Km of 26 µM (Oxidized purine nucleoside triphosphate hydrolase (NUDT1, Homo sapiens, UniProt P36639); enzyme activity, substrate).
`CNc1ncc2c(/C=C/C(=O)N3CCC(OC)CC3)nn(Cc3cccc(C(F)(F)F)c3)c2n1` has a remaining activity of 84% (Tyrosine-protein kinase Blk (BLK, Homo sapiens, UniProt P51451); enzyme activity, inhibitor, radiometric; 1 µM).
